From ChEMBL document CHEMBL1126585, “Effect of N-methyl substitution of the peptide bonds in luteinizing hormone-releasing hormone agonists” (J Med Chem, 1993)
Square brackets hold non-standard residues; d marks the D form. Peptide text beside a SMILES is read from it. pGlu = O=C1CC[C@@H](C(=O)O)N1

Key:
Rattus norvegicus [1] = species: Rattus norvegicus; assay: Tested in vitro for LH release from cultured rat pituitary cells, activity is expressed as pD2 value; assay type: functional, Pituitary gland cell
In short: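 Cultured rat pituitary cells; LH release measured across agonist concentrations; pD2 = negative log of agonist concentration giving 50% of maximal LH release.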

[2] = Clearance in rat after iv dose (100 ug/kg); assay type: ADME, organism-based; details: in vivo, 0.1 mg/kg
In short: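 Castrate male rats given 100 μg/kg iv bolus; blood sampled over 6 h with EDTA anticoagulant. Plasma levels by RIA with antibody recognizing C-terminal Leu-Arg-Pro-NHEt or Leu-Arg-Pro-GlyNH₂ (rabbit antisera C-402 with [125I-Tyr⁵]leuprolide tracer, or 5328W with [125I-Tyr⁵,DLys⁶]LHRH). AUC by trapezoidal rule; whole-body clearance = dose/AUC, mL/min per kg.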

Rattus norvegicus [3] = species: Rattus norvegicus; assay: Intestinal stability against rat jejunum sac, activity is expressed as T1/2; assay type: functional
In short: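 Rat jejunal sac in vitro; T1/2 taken as time, in min, for lumenal compound concentration to fall by 50%.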

chymotrypsin = assay: Chymotrypsin degradation half-life was determined; assay type: ADME

SMILES | pD2 (Rattus norvegicus [1]) | clearance [2] | T1/2 (Rattus norvegicus [3]) | half-life (chymotrypsin)
CC(C)C[C@H](NC(=O)[C@@H](Cc1ccc2ccccc2c1)NC(=O)[C@H](Cc1ccc(O)cc1)NC(=O)[C@H](CO)NC(=O)[C@H](Cc1c[nH]c2ccccc12)NC(=O)[C@H](Cc1ccccc1)NC(=O)[C@@H]1CCC(=O)N1)C(=O)N[C@@H](CCCN=C(N)N)C(=O)N1CCC[C@H]1C(=O)NCC(N)=O | 10.23 | – | – | –
CCNC(=O)[C@@H]1CCCN1C(=O)[C@H](CCCN=C(N)N)NC(=O)[C@H](CC(C)C)NC(=O)[C@@H](Cc1c[nH]c2ccccc12)NC(=O)[C@H](Cc1ccc(O)cc1)N(C)C(=O)[C@H](CO)NC(=O)[C@H](Cc1c[nH]c2ccccc12)NC(=O)[C@H](Cc1c[nH]cn1)NC(=O)[C@@H]1CCC(=O)N1 | 10.55 | 11.1 mL/min/kg | – | –
CCNC(=O)[C@@H]1CCCN1C(=O)[C@H](CCCN=C(N)N)NC(=O)[C@H](CC(C)C)NC(=O)[C@@H](CC(C)C)NC(=O)[C@H](Cc1ccc(O)cc1)NC(=O)[C@H](CO)NC(=O)[C@H](Cc1c[nH]c2ccccc12)NC(=O)[C@H](Cc1ccccc1)NC(=O)[C@@H]1CCC(=O)N1 ([pGlu]FWSY[dL]LRP-NHEt) | – | 25.4 mL/min/kg | 2.2 min | –
CCNC(=O)[C@@H]1CCCN1C(=O)[C@H](CCCN=C(N)N)NC(=O)[C@H](CC(C)C)NC(=O)[C@@H](CC(C)C)N(C)C(=O)[C@H](Cc1ccc(O)cc1)NC(=O)[C@H](CO)NC(=O)[C@H](Cc1c[nH]c2ccccc12)NC(=O)[C@H](Cc1c[nH]cn1)NC(=O)[C@@H]1CCC(=O)N1 | 9.61 | – | 54 min | –
CCNC(=O)[C@@H]1CCCN1C(=O)[C@H](CCCN=C(N)N)N(C)C(=O)[C@H](CC(C)C)NC(=O)[C@@H](Cc1c[nH]c2ccccc12)NC(=O)[C@H](Cc1ccc(O)cc1)NC(=O)[C@H](CO)NC(=O)[C@H](Cc1c[nH]c2ccccc12)NC(=O)[C@H](Cc1c[nH]cn1)NC(=O)[C@@H]1CCC(=O)N1 | 9.35 | 25 mL/min/kg | – | –
CCNC(=O)[C@@H]1CCCN1C(=O)[C@H](CCCNC(=N)N)NC(=O)[C@H](CC(C)C)NC(=O)[C@@H](Cc1c[nH]c2ccccc12)NC(=O)[C@H](Cc1ccc(O)cc1)NC(=O)[C@H](CO)NC(=O)[C@H](Cc1c[nH]c2ccccc12)NC(=O)[C@H](Cc1c[nH]cn1)NC(=O)[C@@H]1CCC(=O)N1 [DESLORELIN] | 11.33 | 34.3 mL/min/kg | – | –
CCNC(=O)[C@@H]1CCCN1C(=O)[C@H](CCCN=C(N)N)NC(=O)[C@H](CC(C)C)NC(=O)[C@@H](Cc1c[nH]c2ccccc12)NC(=O)[C@H](Cc1ccc(O)cc1)NC(=O)[C@H](CO)NC(=O)[C@H](Cc1cccc2ccccc12)NC(=O)[C@H](Cc1c[nH]cn1)NC(=O)[C@@H]1CCC(=O)N1 | 11.49 | – | – | –
CCNC(=O)[C@@H]1CCCN1C(=O)[C@H](CCCN=C(N)N)NC(=O)[C@H](CC(C)C)NC(=O)[C@@H](Cc1c[nH]c2ccccc12)NC(=O)[C@H](Cc1ccc(O)cc1)NC(=O)[C@H](CO)N(C)C(=O)[C@H](Cc1c[nH]c2ccccc12)NC(=O)[C@H](Cc1cnc[nH]1)NC(=O)[C@@H]1CCC(=O)N1 | – | 19.9 mL/min/kg | – | –
CCNC(=O)[C@@H]1CCCN1C(=O)[C@H](CCCN=C(N)N)NC(=O)[C@H](CC(C)C)NC(=O)[C@@H](CC(C)C)N(C)C(=O)[C@H](Cc1ccc(O)cc1)NC(=O)[C@H](CO)NC(=O)[C@H](Cc1c[nH]c2ccccc12)NC(=O)[C@H](Cc1cnc[nH]1)NC(=O)[C@@H]1CCC(=O)N1 | – | 21 mL/min/kg | – | 1 min
CC(C)C[C@@H](C(=O)N[C@@H](CCCN=C(N)N)C(=O)N1CCC[C@H]1C(=O)NCC(N)=O)N(C)C(=O)[C@@H](Cc1ccc2ccccc2c1)NC(=O)[C@H](Cc1ccc(O)cc1)NC(=O)[C@H](CO)NC(=O)[C@H](Cc1c[nH]c2ccccc12)NC(=O)[C@H](Cc1c[nH]cn1)NC(=O)[C@@H]1CCC(=O)N1 | 12.35 | – | – | –
CC(C)C[C@H](NC(=O)[C@@H](Cc1ccc2ccccc2c1)NC(=O)[C@H](Cc1ccc(O)cc1)NC(=O)[C@H](CO)NC(=O)[C@H](Cc1cccc2ccccc12)NC(=O)[C@H](Cc1c[nH]cn1)NC(=O)[C@@H]1CCC(=O)N1)C(=O)N[C@@H](CCCN=C(N)N)C(=O)N1CCC[C@H]1C(=O)NCC(N)=O | 11.55 | – | – | –
CCNC(=O)[C@@H]1CCCN1C(=O)[C@H](CCCNC(=N)N)NC(=O)[C@H](CC(C)C)N(C)C(=O)[C@@H](Cc1c[nH]c2ccccc12)NC(=O)[C@H](Cc1ccc(O)cc1)NC(=O)[C@H](CO)NC(=O)[C@H](Cc1c[nH]c2ccccc12)NC(=O)[C@H](Cc1c[nH]cn1)NC(=O)[C@@H]1CCC(=O)N1 [LUTRELIN] | 10.7 | 19.5 mL/min/kg | – | –
CC(C)C[C@H](NC(=O)[C@@H](Cc1ccc2ccccc2c1)NC(=O)[C@H](Cc1ccc(O)cc1)NC(=O)[C@H](CO)NC(=O)[C@H](Cc1cccc2ccccc12)N(C)C(=O)[C@H](Cc1c[nH]cn1)NC(=O)[C@@H]1CCC(=O)N1)C(=O)N[C@@H](CCCN=C(N)N)C(=O)N1CCC[C@H]1C(=O)NCC(N)=O | 8.7 | – | – | –
CCNC(=O)[C@@H]1CCCN1C(=O)[C@H](CCCN=C(N)N)NC(=O)[C@H](CC(C)C)NC(=O)[C@@H](CC(C)C)NC(=O)[C@H](Cc1ccc(O)cc1)N(C)C(=O)[C@H](CO)NC(=O)[C@H](Cc1c[nH]c2ccccc12)NC(=O)[C@H](Cc1cnc[nH]1)NC(=O)[C@@H]1CCC(=O)N1 | – | 8.2 mL/min/kg | – | > 60 min
CCNC(=O)[C@@H]1CCCN1C(=O)[C@H](CCCN=C(N)N)NC(=O)[C@H](CC(C)C)NC(=O)[C@@H](CC(C)C)NC(=O)[C@H](Cc1ccc(O)cc1)N(C)C(=O)[C@H](CO)NC(=O)[C@H](Cc1c[nH]c2ccccc12)NC(=O)[C@H](Cc1c[nH]cn1)NC(=O)[C@@H]1CCC(=O)N1 | – | – | 42 min | –
CC(C)C[C@H](NC(=O)[C@@H](Cc1ccc2ccccc2c1)NC(=O)[C@H](Cc1ccc(O)cc1)NC(=O)[C@H](CO)NC(=O)[C@H](Cc1c[nH]c2ccccc12)NC(=O)[C@H](Cc1cnc[nH]1)NC(=O)[C@@H]1CCC(=O)N1)C(=O)N[C@@H](CCCNC(=N)N)C(=O)N1CCC[C@H]1C(=O)NCC(N)=O [NAFARELIN] | 11.05 | 5.5 mL/min/kg | – | 0.5 min
CC(C)C[C@H](NC(=O)[C@@H](Cc1ccc2ccccc2c1)NC(=O)[C@H](Cc1ccc(O)cc1)NC(=O)[C@H](CO)NC(=O)[C@H](Cc1c[nH]c2ccccc12)NC(=O)[C@H](Cc1c[nH]cn1)N(C)C(=O)[C@@H]1CCC(=O)N1)C(=O)N[C@@H](CCCN=C(N)N)C(=O)N1CCC[C@H]1C(=O)NCC(N)=O | 8.18 | 4.13 mL/min/kg | – | –
CCNC(=O)[C@@H]1CCCN1C(=O)[C@H](CCCN=C(N)N)NC(=O)[C@H](CC(C)C)NC(=O)[C@@H](Cc1c[nH]c2ccccc12)NC(=O)[C@H](Cc1ccc(O)cc1)NC(=O)[C@H](CO)N(C)C(=O)[C@H](Cc1c[nH]c2ccccc12)NC(=O)[C@H](Cc1c[nH]cn1)NC(=O)[C@@H]1CCC(=O)N1 | – | – | 39.1 min | –
CCNC(=O)[C@@H]1CCCN1C(=O)[C@H](CCCN=C(N)N)NC(=O)C(CC(C)C)NC(=O)C(CC(C)C)NC(=O)[C@H](Cc1ccc(O)cc1)NC(=O)[C@H](CO)NC(=O)[C@H](Cc1c[nH]c2ccccc12)NC(=O)[C@H](Cc1c[nH]cn1)N(C)C(=O)[C@@H]1CCC(=O)N1 (stereo in doubt) [listing 1 of 3 here] | – | 7.16 mL/min/kg | – | 7 min
CCNC(=O)[C@@H]1CCCN1C(=O)[C@H](CCCN=C(N)N)NC(=O)C(CC(C)C)NC(=O)C(CC(C)C)NC(=O)[C@H](Cc1ccc(O)cc1)NC(=O)[C@H](CO)NC(=O)[C@H](Cc1c[nH]c2ccccc12)NC(=O)[C@H](Cc1c[nH]cn1)N(C)C(=O)[C@@H]1CCC(=O)N1 (stereo in doubt) [listing 2 of 3 here] | – | – | 48 min | –
CC(C)C[C@H](NC(=O)[C@@H](Cc1c[nH]c2ccccc12)NC(=O)[C@H](Cc1ccc(O)cc1)NC(=O)[C@H](CO)NC(=O)[C@H](Cc1c[nH]c2ccccc12)NC(=O)[C@H](Cc1c[nH]cn1)NC(=O)[C@@H]1CCC(=O)N1)C(=O)N[C@@H](CCCN=C(N)N)C(=O)N1CCC[C@H]1C(=O)N(C)CC(N)=O | 10.05 | 4.32 mL/min/kg | – | –
CC(C)C[C@H](NC(=O)[C@@H](Cc1ccc2ccccc2c1)NC(=O)[C@H](Cc1ccc(O)cc1)NC(=O)[C@H](CO)NC(=O)[C@H](Cc1c[nH]c2ccccc12)NC(=O)[C@H](Cc1c[nH]cn1)NC(=O)[C@@H]1CCC(=O)N1)C(=O)N[C@@H](CCCN=C(N)N)C(=O)N1CCC[C@H]1C(=O)N(C)CC(N)=O | 11.87 | 3.55 mL/min/kg | – | –
CCNC(=O)[C@@H]1CCCN1C(=O)[C@H](CCCN=C(N)N)NC(=O)C(CC(C)C)NC(=O)C(CC(C)C)NC(=O)[C@H](Cc1ccc(O)cc1)NC(=O)[C@H](CO)NC(=O)[C@H](Cc1c[nH]c2ccccc12)NC(=O)[C@H](Cc1c[nH]cn1)N(C)C(=O)[C@@H]1CCC(=O)N1 (stereo in doubt) [listing 3 of 3 here] | 8.22 | – | – | –
CCNC(=O)[C@@H]1CCCN1C(=O)[C@H](CCCN=C(N)N)NC(=O)[C@H](CC(C)C)NC(=O)[C@@H](Cc1c[nH]c2ccccc12)NC(=O)[C@H](Cc1ccc(O)cc1)NC(=O)[C@H](CO)NC(=O)[C@H](Cc1cccc2ccccc12)N(C)C(=O)[C@H](Cc1c[nH]cn1)NC(=O)[C@@H]1CCC(=O)N1 | 8.35 | 15.1 mL/min/kg | – | –
CCNC(=O)[C@@H]1CCCN1C(=O)[C@H](CCCN=C(N)N)NC(=O)[C@H](CC(C)C)NC(=O)[C@@H](Cc1c[nH]c2ccccc12)NC(=O)[C@H](Cc1ccc(O)cc1)NC(=O)[C@H](CO)NC(=O)[C@H](Cc1c[nH]c2ccccc12)NC(=O)[C@H](Cc1ccccc1)NC(=O)[C@@H]1CCC(=O)N1 ([pGlu]FWSY[dW]LRP-NHEt) | – | 28.8 mL/min/kg | 10.8 min | –
CC(C)C[C@H](NC(=O)[C@@H](Cc1ccc2ccccc2c1)N(C)C(=O)[C@H](Cc1ccc(O)cc1)NC(=O)[C@H](CO)NC(=O)[C@H](Cc1c[nH]c2ccccc12)NC(=O)[C@H](Cc1c[nH]cn1)NC(=O)[C@@H]1CCC(=O)N1)C(=O)N[C@@H](CCCN=C(N)N)C(=O)N1CCC[C@H]1C(=O)NCC(N)=O | 8.3 | – | – | –
